This passage reports ΔCt and Activity results from ChEMBL document CHEMBL3351861, “New synthetic sulfone derivatives inhibit growth, adhesion and the leucine arylamidase APE2 gene expression of Candida albicans in vitro” (2015).

Calls of active or inactive are those of the source. The calls are words filed in the database; no cut-off is given here.

Assay [1] has as its system Candida albicans. The experiment in a line: Reduction in APE2 gene expression in compound pre-treated Candida albicans CAI4 expressing delta-cph1/delta-efg1 gene grown under YEPD medium at 16 ug/ml pre-treated for 2 hrs measured after 18 hrs by RT-PCR method. In kind it is functional. The method in brief: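 Blastoconidia from YEPD (10^4 cfu/ml) are washed and exposed 2 h to 16 µg/ml sulfone in YEPD. They are then washed and regrown 18 h at 30°C in YEPD before RNA extraction. Real-time RT-PCR uses SYBR Green with 250 nM primers and 60 ng cDNA: 95°C 15 min, then 45 cycles of 94°C 15 s and 60°C 1 min, plus a dissociation curve. APE2 is normalized to ACT1 by 2^-ΔΔCt with strain 90028 as calibrator; three experiments.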

Assay [2] concerns Candida albicans. Put plainly: Inhibition of hyphae formation in Candida albicans 90028 assessed as appearance of spherical blastoconidia with polarly located budding without filament formation at 16 ug/ml incubated for 18 hrs by phase contrast microscopy.

Regarding `NNc1ccc(S(=O)(=O)C(Cl)(Br)Br)cc1[N+](=O)[O-]`, the ΔCt in the assay with Candida albicans [1] worked out at 4.05. In the assay on Candida albicans [2], the result was Active.
